According to publication PMC2771199 (Bioorganic & medicinal chemistry, 2009):
Entries after “also recorded” stand apart in the source; their conditions may differ. Like-named read-outs stand apart in the source and are kept apart here. Where a SMILES comes first, the peptide text is derived from it. The star is where a group is joined. Dnp = O=[N+]([O-])c1ccc(*)c([N+](=O)[O-])c1

Legend:
[1] = target: T1, LPA1 (Homo sapiens, UniProt Q92633); conditions: read-out: IC50 LPA1; previously reported antagonists; NE no effect; cited from earlier work
[2] = target: T2, LPA2 (Homo sapiens, UniProt Q9HBW0); conditions: previously reported antagonists, cited from earlier work; for IC50: read-out: IC50 LPA2, NE no effect
[3] = target: T3, LPA3 (Homo sapiens, UniProt Q9UBY5); conditions: previously reported antagonists, cited from earlier work
T3 sequence (Q9UBY5 1-353): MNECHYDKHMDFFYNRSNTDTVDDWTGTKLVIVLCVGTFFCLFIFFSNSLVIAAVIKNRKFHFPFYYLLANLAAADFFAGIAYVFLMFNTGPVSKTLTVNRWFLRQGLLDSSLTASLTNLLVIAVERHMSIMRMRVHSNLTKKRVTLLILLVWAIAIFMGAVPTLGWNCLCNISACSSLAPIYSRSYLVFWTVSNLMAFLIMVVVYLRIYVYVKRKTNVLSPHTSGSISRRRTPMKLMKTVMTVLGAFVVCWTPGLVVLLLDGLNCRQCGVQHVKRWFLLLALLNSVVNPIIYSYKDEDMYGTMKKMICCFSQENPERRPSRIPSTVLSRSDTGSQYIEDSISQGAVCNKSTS

[4] = target: T4, LPA4 (Homo sapiens, UniProt Q99677); conditions: read-out: IC50 LPA4; previously reported antagonists; NE no effect; cited from earlier work
[5] = target: T5, LPA5 (Homo sapiens, UniProt Q9H1C0); conditions: read-out: IC50 LPA5; previously reported antagonists; NE no effect; cited from earlier work
[6] = target: T1, LPA1; assay: LPA receptor-promoted intracellular Ca2+ mobilization, LPA1; type: cell-based; conditions: for IC50: read-out: IC50 LPA1, dose response; for LPA1 antagonist activity (in words): Ca2+ assay
How it was run: (§1)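 Cells stably expressing the given LPA receptor were plated and cultured overnight, then moved to serum-free medium for 4-6 h and loaded with fura-2. Intracellular Ca2+ was read on a plate fluorometer as the ratio of 520 nm emission under 340 vs 380 nm excitation. Test compounds were dissolved in methanol, diluted in buffer, and run in quadruplicate. IC50 was taken from concentration-response curves.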

[7] = target: T2, LPA2; assay: LPA receptor-promoted intracellular Ca2+ mobilization, LPA2; type: cell-based; conditions: read-out: IC50 LPA2; dose response
How it was run: as §1

[8] = target: T4, LPA4; assay: LPA receptor-promoted intracellular Ca2+ mobilization, LPA4; type: cell-based; conditions: read-out: IC50 LPA4; dose response
How it was run: as §1

[9] = target: T5, LPA5; assay: LPA receptor-promoted intracellular Ca2+ mobilization, LPA5; type: cell-based; conditions: for IC50: read-out: IC50 LPA5, dose response
How it was run: as §1

[10] = target: T3, LPA3; assay: LPA receptor-promoted intracellular Ca2+ mobilization, LPA3; type: cell-based; conditions: for % inhibition at 10μM: Table 3, LPA3 inhibition; for LPA3 antagonist activity (in words): Ca2+ assay
[11] = 10 μM compound against 200 nM LPA

T5 sequence (Q9H1C0 whole entry, species assumed): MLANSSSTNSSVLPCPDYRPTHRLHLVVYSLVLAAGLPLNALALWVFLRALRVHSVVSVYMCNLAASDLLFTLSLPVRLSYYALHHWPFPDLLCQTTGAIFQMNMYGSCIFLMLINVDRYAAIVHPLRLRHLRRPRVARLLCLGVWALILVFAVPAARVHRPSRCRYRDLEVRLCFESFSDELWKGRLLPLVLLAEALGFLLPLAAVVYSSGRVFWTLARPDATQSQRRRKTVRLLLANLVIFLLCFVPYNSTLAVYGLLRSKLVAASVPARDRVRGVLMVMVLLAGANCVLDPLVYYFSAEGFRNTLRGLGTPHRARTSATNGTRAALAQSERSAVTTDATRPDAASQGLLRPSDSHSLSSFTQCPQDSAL
T2 sequence (Q9HBW0 whole entry, species assumed): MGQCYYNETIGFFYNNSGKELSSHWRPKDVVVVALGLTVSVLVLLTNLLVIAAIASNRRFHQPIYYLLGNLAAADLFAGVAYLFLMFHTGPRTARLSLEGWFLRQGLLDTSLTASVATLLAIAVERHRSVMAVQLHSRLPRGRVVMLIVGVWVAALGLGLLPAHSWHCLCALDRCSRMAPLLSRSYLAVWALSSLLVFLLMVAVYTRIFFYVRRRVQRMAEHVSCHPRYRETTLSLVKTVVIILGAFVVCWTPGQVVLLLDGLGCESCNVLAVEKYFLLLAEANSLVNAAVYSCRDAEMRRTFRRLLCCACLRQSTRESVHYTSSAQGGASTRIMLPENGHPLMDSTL
T4 sequence (Q99677 whole entry, species assumed): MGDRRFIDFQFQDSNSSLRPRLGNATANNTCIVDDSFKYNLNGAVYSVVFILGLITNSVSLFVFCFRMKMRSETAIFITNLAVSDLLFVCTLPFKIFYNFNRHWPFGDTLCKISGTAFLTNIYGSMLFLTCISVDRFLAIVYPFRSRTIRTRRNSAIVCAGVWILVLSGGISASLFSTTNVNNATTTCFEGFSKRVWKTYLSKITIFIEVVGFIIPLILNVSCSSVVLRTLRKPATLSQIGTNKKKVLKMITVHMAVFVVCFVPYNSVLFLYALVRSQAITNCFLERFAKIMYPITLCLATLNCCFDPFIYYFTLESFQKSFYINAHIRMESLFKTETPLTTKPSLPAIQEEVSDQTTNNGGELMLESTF
T1 sequence (Q92633 whole entry, species assumed): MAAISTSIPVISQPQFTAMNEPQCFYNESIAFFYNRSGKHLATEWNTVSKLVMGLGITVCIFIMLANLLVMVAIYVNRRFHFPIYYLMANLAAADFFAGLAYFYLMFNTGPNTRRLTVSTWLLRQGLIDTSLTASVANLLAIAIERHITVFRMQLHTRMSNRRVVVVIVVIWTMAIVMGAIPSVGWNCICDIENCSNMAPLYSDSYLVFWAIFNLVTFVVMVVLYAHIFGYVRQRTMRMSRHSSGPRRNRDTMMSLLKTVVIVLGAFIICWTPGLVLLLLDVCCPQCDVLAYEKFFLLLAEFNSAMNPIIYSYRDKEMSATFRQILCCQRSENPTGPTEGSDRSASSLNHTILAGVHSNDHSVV

NCC(=O)N[C@@H](CSc1ccc([N+](=O)[O-])cc1[N+](=O)[O-])C(=O)N[C@@H](CCC(=O)O)C(=O)O [Compound 1] (H-Gly-Cys(Dnp)-Glu-OH)
IC50 [1]: > 10 µM
IC50 [2]: > 10 µM
Imax LPA3 [3]: 69.8%
IC50 [4]: > 10 µM
IC50 [5]: > 10 µM

O=C(O)/C=C/C(=O)Nc1cccc(NC(=O)/C=C/C(=O)O)c1 [Compound 2]
IC50 ([3]; read-out: IC50 LPA3, NE no effect): > 10 µM
IC50 [4]: > 10 µM
IC50 [5]: > 10 µM

O=C(O)/C=C/C(=O)Nc1cccc(NC(=O)/C=C/C(=O)O)c1C(=O)O [Compound 3]
IC50 [1]: > 10 µM
Imax LPA2 [2]: 53.3%
Imax LPA3 [3]: 81.7%
IC50 [4]: > 10 µM
IC50 [5]: > 10 µM

O=C(O)/C=C/C(=O)Nc1ccc(Oc2cccc(Oc3ccc(NC(=O)/C=C/C(=O)O)cc3)c2)cc1 [Compound 4]
IC50 [4]: > 10 µM
IC50 [5]: > 10 µM

O=C(O)CN1C(=O)c2ccc(Oc3cccc([N+](=O)[O-])c3)cc2C1=O [Compound 5, [5-(3-nitrophenoxy)-1,3-dioxo-1,3-dihydro-2-isoindol-2-yl]acetic acid]
IC50 [6]: > 10 µM
IC50 [7]: > 10 µM
IC50 [8]: > 10 µM
IC50 [9]: > 10 µM
IC50 [1]: > 10 µM
IC50 [2]: > 10 µM
IC50 [4]: > 10 µM
IC50 [5]: > 10 µM

O=C(O)COc1ccc(N2C(=O)c3ccc(Oc4cccc([N+](=O)[O-])c4)cc3C2=O)cc1 [Compound 6]
% inhibition at 10μM [10, 11]: agonist

O=C1c2ccc(Oc3cccc([N+](=O)[O-])c3)cc2C(=O)N1Cc1cccnc1 [Compound 8]
LPA3 antagonist activity (in words) [10]: active

O=C(O)CN1C(=O)c2ccc(Oc3ccc([N+](=O)[O-])cc3)cc2C1=O [Compound 11]
IC50 [6]: > 10 µM
IC50 [7]: > 10 µM
LPA3 antagonist activity (in words) [10]: no inhibition; also recorded: no activity
LPA3 antagonist activity (in words) ([10]; listed as compound 11): no antagonist activity
IC50 ([10]; read-out: IC50 LPA3, dose response, activation by 200 nM LPA): > 10 µM
inhibition at 10 µM ([10]; read-out: Percent inhibiton at 10μM, Table 2, 10 μM compound against 200 nM LPA): < 10%
IC50 [8]: > 10 µM
IC50 [9]: > 10 µM

Cc1ccc(Oc2ccc3c(c2)C(=O)N(CC(=O)O)C3=O)cc1 [Compound 12]
LPA1 antagonist activity (in words) [6]: LPA1 antagonists
IC50 [7]: > 10 µM
IC50 [8]: > 10 µM
IC50 [9]: > 10 µM

Cc1ccc(Oc2ccc3c(c2)C(=O)N(CC2CCCO2)C3=O)cc1 (stereo not shown) [Compound 14]
LPA3 antagonist activity (in words) [10]: not active

O=C(O)CN1C(=O)c2ccc(C(=O)c3cccc([N+](=O)[O-])c3)cc2C1=O [Compound 15]
% inhibition at 10μM [10, 11]: Agonist

CC(=O)COc1ccc(NC(=O)CN2C(=O)c3ccc([N+](=O)[O-])cc3C2=O)cc1 [Compound 18]
% inhibition at 10μM [10, 11]: Agonist

O=C(O)c1ccc2c(c1)C(=O)N(c1cccc(Oc3ccc([N+](=O)[O-])cc3)c1)C2=O [Compound 20]
LPA1 antagonist activity (in words) [6]: LPA1 antagonists
IC50 [7]: > 10 µM
fold increase in potency compared to compound 5 ([10]; LPA3 IC50 versus compound 5): 6 fold
% inhibition at 10μM [10, 11]: > 50%
IC50 [8]: > 10 µM
LPA5 antagonist activity (in words) ([9]; Ca2+ assay): LPA5 antagonist
